Reference: PMC5900865 (Clinical Pharmacology in Drug Development, 2017)

Legend:
CYP2E1 = conditions: cited from earlier work
healthy Japanese adults = assay: Safety evaluation across all 3 studies; type: in vivo, human; conditions: any of the studies
healthy adult men = assay: Study 3 safety evaluation; type: in vivo, human; conditions: single 10 mg
CYP1A2 = conditions: cited from earlier work
CYP2D6 = conditions: cited from earlier work
[1] = Study 1B multiple-dose pharmacokinetics; type: in vivo, human
In short: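 Men (5, 10, 20 mg) and women (5, 10 mg) were dosed orally, fed, daily for 12 days. Plasma was sampled on day 1 predose to […]. Urine came from the 5 mg cohort predose days 1–16 then in 24-h intervals, and for 10/20 mg on day 12 at 0–24 h. Analysis was by HPLC-MS/MS and noncompartmental.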

CYP2B6 = conditions: cited from earlier work
CYP2C19 = conditions: cited from earlier work
[2] = day 12, female, 5 mg daily, n = 5, mean (SD)
[3] = day 12, female, 10 mg daily, n = 6, mean (SD)
[4] = day 12, male, 5 mg daily, n = 6, mean (SD)
[5] = day 12, male, 10 mg daily, n = 6, mean (SD)
[6] = day 12, male, 20 mg daily, n = 6, mean (SD)

Q: With Cc1ccc(Sc2ccccc2N2CCNCC2)c(C)c1 [Vortioxetine, 1‐[2‐(2,4‐dimethylphenylsulfanyl)phenyl]piperazine] as the compound, how does the “inhibitory or inducing effect in vitro” value (CYP2E1) read?
A: No inhibitory or inducing effect

Q: What about the “deaths or serious AEs” value (healthy Japanese adults) of the same compound?
A: no deaths or serious AEs leading to trial discontinuation were observed

Q: What about the “safety profiles, fasted vs fed” value (healthy adult men) of the same compound?
A: no significant differences in safety profiles

Q: And the “inhibitory or inducing effect in vitro” value (CYP1A2)?
A: No inhibitory or inducing effect

Q: And the “inhibitory or inducing effect in vitro” value (CYP2D6)?
A: No inhibitory or inducing effect

Q: And the “time to reach steady state” value ([1]; 5‐ and 20‐mg doses in men and 10‐mg dose in women)?
A: approximately 12 days

Q: And the “steady state of trough plasma concentrations” value ([1]; 10‐mg dose in men and 5‐mg dose in women)?
A: did not reach steady state even after 12 days

Q: And the clearance at 12 days ([1]; both, human, plasma, oral)?
A: 333 to 867 mL/min

Q: And the CL/F ([1]; day 1, female, 5 mg daily, fed, n = 5, mean (SD))?
A: 22.3 (19.6) L/h

Q: And the CL/F ([1]; day 1, female, 10 mg daily, fed, n = 6, mean (SD))?
A: 99.3 (104.7) L/h

Q: What about the CL/F ([1]; day 1, male, 5 mg daily, fed, n = 6, mean (SD)) of the same compound?
A: 30.6 (9.4) L/h

Q: What about the CL/F ([1]; day 1, male, 10 mg daily, fed, n = 6, mean (SD)) of the same compound?
A: 29.1 (12.0) L/h

Q: And the CL/F ([1]; day 1, male, 20 mg daily, fed, n = 6, mean (SD))?
A: 50.4 (17.1) L/h

Q: What about the CL/F ([1]; day 12, female, 5 mg daily, fed, n = 5, mean (SD)) of the same compound?
A: 20.2 (9.5) L/h

Q: And the “R(AUC), cumulative ratio of AUC values” [1, 2]?
A: 6.0 (2.0)

Q: What about the “R(Cmax), cumulative ratio of Cmax values” [1, 2] of the same compound?
A: 5.0 (1.5)

Q: What about the CL/F ([1]; day 12, female, 10 mg daily, fed, n = 6, mean (SD)) of the same compound?
A: 69.9 (94.8) L/h

Q: And the “R(AUC), cumulative ratio of AUC values” [1, 3]?
A: 5.3 (2.2)

Q: And the “R(Cmax), cumulative ratio of Cmax values” [1, 3]?
A: 3.9 (1.5)

Q: What about the CL/F ([1]; day 12, male, 5 mg daily, fed, n = 6, mean (SD)) of the same compound?
A: 33.1 (10.3) L/h

Q: And the “R(AUC), cumulative ratio of AUC values” [1, 4]?
A: 5.2 (1.4)

Q: What about the “R(Cmax), cumulative ratio of Cmax values” [1, 4] of the same compound?
A: 4.4 (1.1)

Q: What about the CL/F ([1]; day 12, male, 10 mg daily, fed, n = 6, mean (SD)) of the same compound?
A: 23.8 (4.4) L/h

Q: And the “R(AUC), cumulative ratio of AUC values” [1, 5]?
A: 6.2 (0.9)

Q: And the “R(Cmax), cumulative ratio of Cmax values” [1, 5]?
A: 5.1 (0.6)

Q: What about the CL/F ([1]; day 12, male, 20 mg daily, fed, n = 6, mean (SD)) of the same compound?
A: 51.5 (16.6) L/h

Q: What about the “R(AUC), cumulative ratio of AUC values” [1, 6] of the same compound?
A: 3.9 (1.0)

Q: What about the “R(Cmax), cumulative ratio of Cmax values” [1, 6] of the same compound?
A: 3.2 (0.7)

Q: What about the AUC(0-t) ([1]; female, human, plasma, oral, 5 mg, AUC0–24, day 1, female, 5 mg daily, fed, n = 5, mean (SD)) of the same compound?
A: 47.1 ng·h/mL

Q: What about the AUC(0-t) ([1]; female, human, plasma, oral, 5 mg, AUC0–24, day 12, female, 5 mg daily, fed, n = 5, mean (SD)) of the same compound?
A: 284 ng·h/mL

Q: What about the half-life ([1]; female, human, plasma, oral, 5 mg, T1/2, day 1, female, 5 mg daily, fed, n = 5, mean (SD)) of the same compound?
A: 113 h

Q: And the half-life ([1]; female, human, plasma, oral, 5 mg, T1/2, day 12, female, 5 mg daily, fed, n = 5, mean (SD))?
A: 79.8 h

Q: What about the AUC(0-t) ([1]; female, human, plasma, oral, 10 mg, AUC0–24, day 1, female, 10 mg daily, fed, n = 6, mean (SD)) of the same compound?
A: 53.3 ng·h/mL

Q: What about the AUC(0-t) ([1]; female, human, plasma, oral, 10 mg, AUC0–24, day 12, female, 10 mg daily, fed, n = 6, mean (SD)) of the same compound?
A: 295 ng·h/mL

Q: And the half-life ([1]; female, human, plasma, oral, 10 mg, T1/2, day 1, female, 10 mg daily, fed, n = 6, mean (SD))?
A: 34.2 h

Q: What about the half-life ([1]; female, human, plasma, oral, 10 mg, T1/2, day 12, female, 10 mg daily, fed, n = 6, mean (SD)) of the same compound?
A: 58 h

Q: What about the “average time to reach steady state” value ([1]; given a median half‐life of 67 hours) of the same compound?
A: 14 days

Q: What about the half-life ([1]; human, plasma, oral, median half‐life, as given in the discussion) of the same compound?
A: 67 h

Q: And the AUC(0-t) ([1]; male, human, plasma, oral, 5 mg, AUC0–24, day 1, male, 5 mg daily, fed, n = 6, mean (SD))?
A: 31.6 ng·h/mL

Q: What about the AUC(0-t) ([1]; male, human, plasma, oral, 5 mg, AUC0–24, day 12, male, 5 mg daily, fed, n = 6, mean (SD)) of the same compound?
A: 163 ng·h/mL

Q: And the half-life ([1]; male, human, plasma, oral, 5 mg, T1/2, day 1, male, 5 mg daily, fed, n = 6, mean (SD))?
A: 68 h

Q: What about the half-life ([1]; male, human, plasma, oral, 5 mg, T1/2, day 12, male, 5 mg daily, fed, n = 6, mean (SD)) of the same compound?
A: 58 h

Q: What about the AUC(0-t) ([1]; male, human, plasma, oral, 10 mg, AUC0–24, day 1, male, 10 mg daily, fed, n = 6, mean (SD)) of the same compound?
A: 71 ng·h/mL

Q: What about the AUC(0-t) ([1]; male, human, plasma, oral, 10 mg, AUC0–24, day 12, male, 10 mg daily, fed, n = 6, mean (SD)) of the same compound?
A: 432 ng·h/mL

Q: And the half-life ([1]; male, human, plasma, oral, 10 mg, T1/2, day 12, male, 10 mg daily, fed, n = 6, mean (SD))?
A: 65.1 h

Q: And the AUC(0-t) ([1]; male, human, plasma, oral, 20 mg, AUC0–24, day 1, male, 20 mg daily, fed, n = 6, mean (SD))?
A: 110 ng·h/mL

Q: And the AUC(0-t) ([1]; male, human, plasma, oral, 20 mg, AUC0–24, day 12, male, 20 mg daily, fed, n = 6, mean (SD))?
A: 433 ng·h/mL

Q: And the half-life ([1]; male, human, plasma, oral, 20 mg, T1/2, day 1, male, 20 mg daily, fed, n = 6, mean (SD))?
A: 44 h

Q: And the half-life ([1]; male, human, plasma, oral, 20 mg, T1/2, day 12, male, 20 mg daily, fed, n = 6, mean (SD))?
A: 56.8 h

Q: What about the “Fe0–x, fraction excreted (VOR)” value ([1]; urine 0 to 24 hours (day 1), female, 5 mg daily, n = 5, mean (SD)) of the same compound?
A: 0.00 (0.0) %

Q: What about the “Fe0–x, fraction excreted (VOR)” value ([1]; urine 0 to 24 hours (day 1), male, 5 mg daily, n = 6, mean (SD)) of the same compound?
A: 0.00 (0.0) %

Q: What about the “Fe0–x, fraction excreted (VOR)” value ([1]; urine 0 to 288 hours (day 12), female, 5 mg daily, n = 5, mean (SD)) of the same compound?
A: 0.0494 (0.087) %

Q: What about the “Fe0–x, fraction excreted (VOR)” value ([1]; urine 0 to 288 hours (day 12), male, 5 mg daily, n = 6, mean (SD)) of the same compound?
A: 0.0072 (0.018) %

Q: And the “inhibitory or inducing effect in vitro” value (CYP2B6)?
A: No inhibitory or inducing effect

Q: And the “inhibitory or inducing effect in vitro” value (CYP2C19)?
A: No inhibitory or inducing effect
